From PubChem
A selection: hits, their analogues and other compounds. The true share with any hit is near 1.5%.
GSIS activator – GLuc luminescence reporter in INS-1E cells, primary screen for activators of glucose-dependent secretion of insulin; INS-1E GLuc reporter insulin secretion, 2-3 h; activation, % at 16.6 µM; 370,000 tested, 0.61% active;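 active means lowest replicate activation of at least 40%, so every replicate reaches that level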;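 further: 0% = median of neutral control wells and 100% = median of IBMX positive control wells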
SIRT5 inh – sirtuin-5 (human) deacylase inhibition. Q9NXA8. Purified SirT5, succinyl-peptide AMC, trypsin-coupled fluorescence. inhibition, % at 15 µM. 330,000 tested, 1.1% active; in the data active means inhibition above about 15%
Target sequence (Q9NXA8 whole entry, looked up): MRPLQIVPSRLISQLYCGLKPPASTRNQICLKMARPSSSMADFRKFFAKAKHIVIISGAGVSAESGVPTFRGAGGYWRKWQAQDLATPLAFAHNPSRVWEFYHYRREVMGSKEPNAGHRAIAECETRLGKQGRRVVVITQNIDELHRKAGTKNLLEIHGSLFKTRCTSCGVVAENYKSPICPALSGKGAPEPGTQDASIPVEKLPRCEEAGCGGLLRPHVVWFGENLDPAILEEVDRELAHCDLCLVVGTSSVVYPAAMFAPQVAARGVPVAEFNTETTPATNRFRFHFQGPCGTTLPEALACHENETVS
PDI inh – blocks human protein disulfide isomerase activity; P07237; PDI insulin aggregation turbidity, A650, 90 min; inhibition, % at 10 µM; 350,000 tested, 0.052% active;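 active means mean inhibition across replicates of 30% or more, whatever share of single replicates reach that level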
S100A4 inh HTS – inhibitors of human S100A4 binding to myosin IIA peptide. P26447. S100A4/TAMRA-MyoIIA peptide fluorescence polarization. inhibition, % at 10.7 µM. 360,000 tested, 0.14% active;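 active means mean inhibition of at least 70% across replicates, with every replicate also reaching that level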
Target sequence (P26447 whole entry, looked up): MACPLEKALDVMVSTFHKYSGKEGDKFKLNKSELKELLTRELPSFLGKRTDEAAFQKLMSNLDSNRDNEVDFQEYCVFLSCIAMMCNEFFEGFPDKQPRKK
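Material: S100A4 monomer protein | Medium: HEPES pH 7.2 with CaCl2, KCl, NaCl, DTT, Triton | Reagent: Labelled myosin peptide probe, 5 nM | Doses: One dose per compound | Times: 5 min incubation before reading | Benchmarks: Neutral control DMSO, positive control TFP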
ERp5 inh – blocks human ERp5 reductase activity on insulin; Q15084; ERp5 insulin aggregation, absorbance 650 nm, 90 min; inhibition, % at 9.99 µM; 350,000 tested, 0.05% active;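 active means mean replicate inhibition above about 25%, with every replicate also reaching it, limit read from the data, passing the limit was not always enough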
* hit, by the source's call; nt = no result given.

SMILES | GSIS activator | SIRT5 inh | PDI inh | S100A4 inh HTS | ERp5 inh
COc1cccc(NC(=O)c2nc(S(C)(=O)=O)ncc2Cl)c1 | 54.4* | -4.9 | 2.4 | -7.1 | -3.2
CCCN1C[C@@H](C)[C@H](OC)CN(C)C(=O)c2cc(NC(=O)Nc3ccccc3F)ccc2OC[C@H]1C | -14.1 | 7.9 | nt | -2.0 | 0.2
C[C@@H]1CN([C@@H](C)CO)C(=O)c2cc(C3=CCCCC3)cnc2O[C@@H]1CN(C)C(=O)c1ccccc1 | -13.7 | -1.1 | nt | -18.8 | -6.0
Cc1cc(NC(=O)CCC(=O)N(Cc2ccccc2)C(C(=O)NC2CCCC2)c2ccco2)no1 (stereo not drawn) | -4.1 | 77.8* | -3.1 | -4.0 | 5.4
COc1ccc(S(=O)(=O)Nc2ccc3c(c2)CC(=O)N([C@H](C)CO)C[C@H](C)[C@H](CN(C)Cc2ccc(Oc4ccccc4)cc2)O3)cc1 | -11.6 | 11.7 | nt | -7.6 | -4.3
O=C(NC1CCC1)[C@H]1[C@H](CO)[C@H]2Cn3c(cccc3=O)[C@H]2N1CCc1ccccc1 | -4.3 | -7.4 | nt | nt | -4.9
COc1ccccc1-c1cnc2c(c1)C(=O)N([C@@H](C)CO)C[C@@H](C)[C@@H](CN(C)C(C)=O)O2 | -2.5 | -3.6 | -6.5 | 3.8 | 3.3
C[C@@H]1CN([C@@H](C)CO)C(=O)c2cc(NC(=O)C3CCCCC3)ccc2O[C@@H](C)CCCCO[C@@H]1CN(C)S(=O)(=O)c1ccc(Cl)cc1 | -33.9 | 17.7* | nt | -0.7 | -0.4
Cc1ccc(S(=O)(=O)N(C)C[C@@H]2Oc3ccc(NS(=O)(=O)c4ccc(Cl)cc4)cc3CC(=O)N([C@H](C)CO)C[C@@H]2C)cc1 | -0.8 | 11.7 | nt | -4.0 | -2.2
CC(C)NC(=O)Nc1ccc2c(c1)C(=O)N([C@@H](C)CO)C[C@@H](C)[C@H](CN(C)C(=O)Nc1ccc(C(F)(F)F)cc1)OCCCC[C@@H](C)O2 | 11.1 | 2.3 | nt | -10.5 | -1.2
COc1ccccc1/C=C1\C(=O)Nc2ccccc21 | -3.7 | 15.5* | -22.9 | -19.8 | -7.7
NC(=O)CSc1nc2ccccc2n1-c1ccccc1 | 18.6 | 26.1* | -5.6 | 5.7 | -7.3
CO[C@@H]1CN(C)C(=O)c2ccc(NC(=O)c3cc(C)on3)cc2OC[C@H](C)N(CC2CC2)C[C@@H]1C | 10.5 | 9.6 | nt | 10.4 | 0.5
CCOC(=O)C1CCCN(C(=O)C2COc3ccccc3O2)C1 (stereo not drawn) | 41.7* | 1.4 | 2.6 | -1.8 | -0.1
COc1ccc(-c2ncncc2-c2ccc(OC)c(OC)c2)c(O)c1 | 17.7 | -3.8 | -1.4 | 3.6 | 3.0
COc1cc2c(cc1OC)C1=C(C#N)CCC(=NC(=O)c3ccco3)N1CC2 | 74.7* | -0.1 | 2.1 | 1.6 | 3.0
COc1ccc(S(=O)(=O)Nc2ccc3c(c2)C(=O)N([C@@H](C)CO)C[C@H](C)[C@@H](CN(C)Cc2ccc(C(F)(F)F)cc2)OCCCC[C@H](C)O3)cc1 | -10.9 | 17.1* | nt | 12.3 | 0.6
CN(C)C(=O)C[C@H]1CC[C@@H]2[C@H](COC[C@@H](O)CN2CC2CCCCC2)O1 | 19.8 | -1.4 | nt | 7.9 | -3.1
COCC(=O)N1C[C@H](C)[C@@H](OC)CN(C)C(=O)c2ccc(NS(C)(=O)=O)cc2OC[C@@H]1C | 8.0 | -1.5 | nt | 1.7 | -3.7
COC(=O)c1ccccc1NC(=O)c1cc2ccccc2o1 | 1.7 | -3.7 | -4.2 | -4.5 | 0.2
COc1ccc(S(=O)(=O)N2CCCCN3[C@H](CO)[C@@H](c4ccc(C#CC5CC5)cc4)[C@@H]3C2)cc1 | 6.5 | 19.8* | nt | 2.8 | 0.2
CC1(C(=O)N2CCCCC2)CCN1C(=O)C1(c2ccccc2)CC1 (stereo not drawn) | 40.1* | nt | -4.7 | 3.4 | 6.3
C[C@H]1CN([C@@H](C)CO)S(=O)(=O)c2ccc(C#CC3CCCC3)cc2O[C@@H]1CN(C)Cc1cccnc1 | -2.6 | 16.6* | nt | 25.7 | 1.2
Cc1ccc(S(=O)(=O)Nc2ccc3c(c2)CC(=O)N([C@@H](C)CO)C[C@H](C)[C@H](CN(C)S(=O)(=O)c2c(C)noc2C)O3)cc1 | 3.2 | 6.2 | nt | 9.8 | -5.8
CCOC(=O)c1ccccc1NC(=O)COC(=O)CCCOc1ccccc1 | 55.9* | -3.2 | 1.3 | -3.0 | -1.1
SMILES | GSIS activator | SIRT5 inh | PDI inh | S100A4 inh HTS | ERp5 inh
CCCNC(=O)N1[C@@H](CO)[C@H](c2ccccc2)C12CN(C(=O)CC1CC1)C2 | 1.9 | 37.6* | nt | -42.4 | -1.0
C/C(=N/NC(=O)CNC(=O)Cc1ccccc1)c1ccc(Cl)cc1 | nt | -4.8 | 2.8 | -1.1 | -17.8
COc1ccc(CCNc2ccncn2)cc1OC | 45.4* | nt | -2.9 | nt | nt
C[C@H]1CN([C@@H](C)CO)S(=O)(=O)c2ccc(C#CC3CCCC3)cc2O[C@H]1CN(C)C(=O)Cc1ccccc1 | -32.0 | 16.8* | nt | 1.1 | -0.2
Cc1cc2cc(CNC(=O)c3ccc(S(=O)(=O)N4CCCC4)cc3)ccc2n1C | -45.8 | -7.9 | nt | 121.4* | -7.0
CC(=O)Oc1ccc(/C=C2/SC(=S)N(Cc3ccccc3)C2=O)cc1 | -6.4 | 15.7* | -12.5 | -3.4 | -1.7
COc1cccc(/C=C(/C#N)c2nc3ccccc3[nH]2)c1OC(C)C(=O)O (stereo not drawn) | 0.5 | 0.7 | 1.4 | -2.2 | -4.6
CC(=O)N1c2ccc(S(=O)(=O)N3CCC(C(=O)Nc4ncccc4C)CC3)cc2CC1C (stereo not drawn) | -0.3 | -0.7 | 0.7 | 86.0* | -12.1
c1csc(-c2ccn[nH]2)c1 | 1.4 | -2.9 | 3.0 | 1.5 | 1.5
CN1c2ccc(-c3cccc(F)c3)cc2[C@H]2[C@H](CCN2C(=O)c2ccccc2F)[C@H]1CO | 5.1 | 6.4 | nt | 89.4* | -3.8
CCOC(=O)C(CC)(CC)C(=O)/C=C/c1ccc(Br)cc1 | 65.3* | nt | -3.6 | nt | nt
C[C@@H]1CCCCO[C@@H](CN(C)Cc2ccc(Cl)c(Cl)c2)[C@@H](C)CN([C@@H](C)CO)C(=O)c2cc(NC(=O)C3CCCCC3)ccc2O1 | -6.2 | -2.5 | nt | 0.4 | -0.8
Cc1nc(N2CCOCC2)nc(N2CCCC2)c1[N+](=O)[O-] | 53.1* | nt | 3.5 | nt | nt
CCc1cc2c(=O)c(-c3cnn(-c4ccccc4)c3)c(C)oc2cc1OCC(=O)Nc1cccc(C)c1 | nt | 26.5* | 0.0 | -4.6 | -2.0
C[C@H]1CCCCO[C@@H](CN(C)Cc2ccncc2)[C@@H](C)CN([C@@H](C)CO)C(=O)c2cc(NC(=O)c3ccccc3)ccc2O1 | -10.5 | 4.1 | nt | 12.0 | -0.4
N#C[C@H]1[C@@H](c2ccc(C#Cc3cccc(F)c3)cc2)[C@H](CO)N1C(=O)C1CCC1 | 0.5 | 2.1 | nt | -11.1 | 0.1
CSc1cccc(CN2CCN(Cc3ccccc3)C(CCO)C2)c1 (stereo not drawn) | -2.0 | -6.8 | 10.3 | -10.4 | 3.5
CN(C)c1ccc2c(c1)[C@@H]1C[C@@H](CC(=O)NCCN3CCCCC3)O[C@H](CO)[C@@H]1O2 | 23.0 | 7.2 | nt | -6.9 | 4.8
CCc1ccc(/C=C2\SC(=S)N(CCCC(=O)Nc3nccs3)C2=O)cc1 | 121.5* | nt | -12.9 | nt | nt
COc1cccc(C(=O)Nc2ccc3c(c2)OC[C@@H](C)N(CC2CC2)C[C@H](C)[C@@H](OC)CN(C)C3=O)c1 | 3.3 | -0.9 | nt | 7.0 | 1.4
